From PubChem BioAssay
A selection: hits, their analogues and other compounds. The true share with any hit is near 2.7%.
LYP inh 2 = inhibitors of human LYP (PTPN22) phosphatase | inhibition, % at 2 µM | 96,000 compounds, 0.21% hits | AID 640 | recombinant LYP catalytic domain, DiFMUP fluorescence | Q9Y2R2;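 active = inhibition at 2 µM at or above a set limit, the screen mean plus 3 SD, cut at about 24% in these data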;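 also: 0% = DMSO with enzyme and 100% = enzyme fully blocked by orthovanadate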
PLAP activator = human PLAP activation | P05187 | purified PLAP enzyme, luminescent substrate read-out; stronger effect = higher value | activation fold at 20 µM | 96,000 compounds, 1.2% hits; in the data active = activation fold above about 2
PLK1 PBD inh = blocks phosphopeptide binding to human Plk1 polo box domain; P53350; Plk1 PBD phosphopeptide binding, fluorescence polarization; inhibition, %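 (tested at about 20 µM)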; 97,000 compounds, 0.13% hits; in the data active = inhibition above about 34%, passing the limit was not always enough
Target sequence (P53350 whole entry, looked up, the tested form may be a part): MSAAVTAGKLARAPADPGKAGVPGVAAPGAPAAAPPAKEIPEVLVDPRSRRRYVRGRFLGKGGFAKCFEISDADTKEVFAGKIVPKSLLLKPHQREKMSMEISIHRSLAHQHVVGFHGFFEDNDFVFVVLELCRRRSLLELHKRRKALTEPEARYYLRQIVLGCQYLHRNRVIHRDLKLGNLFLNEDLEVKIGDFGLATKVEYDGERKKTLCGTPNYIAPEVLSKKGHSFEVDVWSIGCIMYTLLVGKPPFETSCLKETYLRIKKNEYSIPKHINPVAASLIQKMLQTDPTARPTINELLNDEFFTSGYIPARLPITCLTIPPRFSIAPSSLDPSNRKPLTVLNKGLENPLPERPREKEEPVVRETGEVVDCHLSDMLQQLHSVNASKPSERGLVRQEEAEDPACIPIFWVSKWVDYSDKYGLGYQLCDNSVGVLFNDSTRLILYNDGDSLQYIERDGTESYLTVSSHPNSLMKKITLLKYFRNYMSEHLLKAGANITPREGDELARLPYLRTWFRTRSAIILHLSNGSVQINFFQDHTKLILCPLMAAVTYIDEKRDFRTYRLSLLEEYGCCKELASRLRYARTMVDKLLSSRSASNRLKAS
PTPN22 act = increases human PTPN22 phosphatase activity | activation, % at 2 µM | recombinant LYP, DiFMUP fluorescence; 0 = plate median, 100 = signal doubled | 96,000 compounds, 0.11% hits;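 active = activation at 2 µM above a set limit, the mean plus 5 SD, cut at about 37% in these data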
PLK1 kinase inh = PLK1 (human) kinase inhibition | recombinant PLK1 kinase, TR-FRET peptide phosphorylation | inhibition, % at 10 µM | 97,000 compounds, 0.53% hits | AID 619;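 active = inhibition of 50% or more in the single-concentration screen; inactive = inhibition below 50%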;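 also: 0% = DMSO max control and 100% = H-89 dihydrochloride min control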
Rev-RRE block = disrupts HIV-1 Rev binding to RRE RNA; 97,000 compounds, 0.79% hits; P05866; Rev peptide-RRE RNA binding, FRET; inhibition, % at 8 µM; AID 704;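 active = inhibition above the screen-wide mean plus 3 SD, cut at about 35% in these data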;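 also: 0% = median DMSO wells and 100% = median Neomycin B control wells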
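Assay system: Rev peptide and RRE RNA, both fluorescently labelled; times: 5 min preincubation and 15 min binding, 25 °C; detection: FRET, ex 480 nm, em 540 and 671 nm; read-out basis: % inhibition from 671/540 nm acceptor-to-donor ratio, scaled between controls; benchmarks: DMSO low control, neomycin B high control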
Active calls of the source: *; . = no result given; [ ] = another dose, or the depositor's remark.

SMILES	LYP inh 2	PLAP activator	PLK1 PBD inh	PTPN22 act	PLK1 kinase inh	Rev-RRE block
COc1ccc(S(=O)(=O)Cc2ccc(C(=O)N3CCN(c4ccccc4)CC3)o2)cc1	.	1.3	.	.	.	.
C=CCn1c(Cc2c[nH]c3ccccc23)n[nH]c1=S	-1.8	1.6	-8.3	1.5	-10.9	3.2
CCOCC(=O)Nc1nnc(SCCOC)s1	-5.5	1	-1.3	4.0	51.5*	7.8
Cc1ccc(S(=O)(=O)N2CCN(CC(=O)NC3CCCc4ccccc43)CC2)c(C)c1 (stereo not given)	2.4	70.9	-36.6	-3.9	-3.8	1.9
CCN(c1ccc(OC)cc1)c1ncnc2nc[nH]c12	-7.8	1.7	-18.8	5.4	8.9	6.2
O=C(Nc1nnc(COc2ccc(Cl)cc2)s1)c1ccc([N+](=O)[O-])cc1	24.5*	1.1	5.0	-22.4	-5.3	5.3
Nn1c(SCc2nc3ccccc3[nH]2)nnc1C1CCCCC1	1.4	2.1*	-4.8	-2.8	-9.5	7.5
S=c1[nH]nc(-c2ccncc2)n1Cc1ccccc1	5.1	2*	1.6	-8.2	-5.2	4.2
COc1cc(/C=C/C(=O)c2c(O)cc(C)oc2=O)cc(OC)c1O	-15.1	0.6	-15.7	10.7	-1.2	38.3*
Cc1nnc(NC(=O)CSc2nnc(CCc3nc4ccccc4[nH]3)n2C)s1	-20.0	2.1*	-1.0	19.1	-5.8	1.5
C1CCC(n2nnnc2CN2CCN(C3CCCC3)CC2)CC1	-3.0	1.4	19.2	1.9	0.7	2.6
O=c1c(/C=C(\O)c2ccccc2)nc2ccccc2n1-c1ccccc1	8.4	1.1	2.5	-6.0	-13.7	98.2*[fluorescence artefact?]
Cc1ccccc1-n1c(CSC(=N)N)nc2ccccc2c1=O	-3.5	2.3*	20.6	0.5	-6.9	4.5
Cc1nc2sc(C(c3cccc(F)c3)N3CCN(C(=O)c4ccco4)CC3)c(O)n2n1 (stereo not given)	3.5	1.5	-11.5	-6.7	-15.3	-0.3
COc1ccc(O)c(/C=N\NC(=O)CCn2nnc3ccccc32)c1	-0.1	2.1*	4.5	-4.0	-9.0	1.1
COc1ccc(NC(=O)CNS(=O)(=O)c2cccs2)c(OC)c1	10.0	1.4	-8.2	-7.0	-3.2	1.3
Cc1ccc(NC(=O)CN2C(=O)S/C(=C\c3cccn3C)C2=O)cc1	10.5	0.8	18.0	-6.3	-10.8	9.5
COc1cccc(-c2nnc(SCc3nc4ccccc4[nH]3)n2N)c1	-3.1	1.3	-22.4	-1.1	-10.4	1.5
CCNC(=O)N1C(=O)C2(OCCO2)c2cc(Br)ccc21	2.8	1	-7.4	-3.2	-12.0	7.3
CC(C)c1ccc2nc3sc(C(=O)N4CCc5ccccc5C4)c(N)c3cc2c1	6.8	1.3	-17.7	-4.0	-26.4	56.6*
COc1cccc(NC2=NC3(CCCCC3)N=C(N)N2)c1	-4.2	2.8*	19.4	4.9	14.7	-6.3
Cc1cccc(/C=C/C(=O)c2cc(Br)ccc(=O)c2O)c1	-4.3	1.5	-19.2	1.2	-14.3	36.8*
Cc1ccc(N2C(=O)[C@@H]3C(c4ccc(F)cc4)=NO[C@@H]3C2=O)cc1	-4.1	1	-15.8	1.9	-15.2	8.6
CCOc1ccc(C(=O)C2CCN(C(=O)c3ccccc3C(=O)O)CC2)cc1	4.3	1.7	7.7	-1.9	3.8	6.0
COc1cc(=O)[nH]c(SCc2c(F)c(F)c(F)c(F)c2F)n1	-11.1	0.8	-8.1	9.5	-4.5	0.3
SMILES	LYP inh 2	PLAP activator	PLK1 PBD inh	PTPN22 act	PLK1 kinase inh	Rev-RRE block
COc1ccc2nc(NC(=O)CNS(=O)(=O)c3cccs3)sc2c1	-4.0	2.5*	0.5	7.5	6.0	6.8
Nc1cc(=O)[nH]c(=S)n1-c1cccc(C(F)(F)F)c1	4.0	0.8	-23.8	-3.0	2.8	15.4
COc1cc(C(=O)Oc2ccccc2/C=N/NC(=O)c2ccc(Cl)cc2Cl)cc(OC)c1OC	-0.6	2.3*	-18.8	-1.5	-6.6	-2.8
C=C(C)COc1ccc(-c2[nH]ncc2Oc2ccccc2OCC)c(O)c1	2.5	1.8	13.1	-3.0	-0.4	19.6
CCOC(=O)c1sc2cc([N+](=O)[O-])cc(SCC(C)C)c2c1N	3.5	0.6	-32.2	-4.9	-16.4	61.7*
N=C1C(c2nc3ccccc3[nH]2)=C(O)CN1c1ccccc1	-2.4	1.2	-8.5	3.0	-6.5	2.2
CCN1CCCC1CNCc1cc(OC)c(OC)c(OC)c1 (stereo not given)	4.0	0.9	8.4	-1.7	-9.4	7.2
COC(=O)Cc1cc(=O)[nH]c(Nc2nc3ccccc3o2)n1	8.3	2.6*	2.8	-4.5	-10.6	11.4
O=C(c1cc(-n2cnnc2)ccc1Cl)N1CCN(c2nc(-c3ccccc3)cs2)CC1	12.1	1.1	-26.8	-12.6	-14.9	-1.7
OCCN(Cc1ccccc1)CC1CCCCC1	3.0	0.9	-8.0	-1.0	-9.8	5.4
N#Cc1c(-c2ccco2)cc(-c2ccccn2)nc1N	-8.8	1.3	36.2	7.7	-1.4	4.9
Cc1cccc(C)c1NC(=O)CSc1nnc([C@@H]2CCCN2C(=O)OC(C)(C)C)o1	.	1.2	.	.	.	.
c1ccc2[nH]c(CN3CCOCC3)nc2c1	7.1	0.9	7.6	-6.2	-14.3	6.5
Cc1ccc(NC(=O)CN2C(=O)S/C(=C\c3ccc(-c4cccc(C(=O)O)c4C)o3)C2=O)cc1	55.5*	1.6	13.2	-54.4	5.1	6.8
O=C1CCNc2cc3ccccc3cc21	-4.0	0.9	-3.2	3.9	-2.1	44.5*
COc1ccc(CCNS(=O)(=O)c2cccc(C)c2)cc1OC	2.5	0.9	-8.9	-3.4	-1.2	7.2
CO/N=C/c1ccc(Sc2ccccc2N)c([N+](=O)[O-])c1	-6.9	0.9	-15.6	4.2	-7.1	12.4
N#CC1=C(N)Oc2n[nH]c(-c3cccs3)c2C1c1ccco1 (stereo not given)	-27.8	1.3	-25.4	26.3	0.4	60.0*
CCN(CC)CCNC(=O)Cn1nc(Cc2cccnc2)c2ccccc2c1=O	.	1.1	-2.3	.	61.9*	4.6
O=C1CC(=C2c3ccccc3-c3ccccc32)C(=O)N1CCN1CCN(c2cccc(Cl)c2)CC1	25.0*	.	-10.3	-23.5	-10.2	9.0
Cc1ccc(S(=O)(=O)N2CCCC(c3nnc4n3-c3ccccc3SC4)C2)cc1 (stereo not given)	11.3	1.6	-23.6	-8.3	-3.2	10.8
COc1ccc(N=Cc2sc3ccccc3c2Cl)cc1	-3.3	1	11.4	6.0	-14.9	15.5
Cc1ccc(CNc2ccc3c(c2)OCO3)c(C)c1	16.4	0.9	-35.6	-16.3	-11.2	90.3*[fluorescence artefact?]
